Data on one compound can be found in article PMC9183947 (Molecular imaging and biology, 2021).

Data set [1] deals with BPR cells (VLA-4−). Kind of data set: Saturation binding of [64Cu]-LLP2A to BPR cells. Also noted: species or system mouse.
The nature of data set [2]: Biodistribution in BPRα tumor-bearing mice. The format is in vivo, C57BL/6 mice. The following applies: both, C57BL/6, mouse, iv, 7.4 MBq, total radioactivity. The essentials:
(§1)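 Male and female C57BL/6 mice (4–6 weeks old) carried s.c. right-flank tumours from 5 x 10^5 cells in an equal volume of Matrigel. They received 7.4 MBq radiotracer (57.2 MBq/nmol) via lateral tail vein and were euthanised right after 24 h imaging (n=6; 3m/3f). Tissues and tumour were weighed and γ-counted. %IA/g was decay-corrected against an injected-dose standard.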

The conditions of data set [3]: previously demonstrated, cited from earlier work.
For data set [4], the system named is s.c. BPR and BPRα tumors. Description: PET/CT imaging of BPR and BPRα tumor models. The format is in vivo, C57BL/6 mice. The essentials:
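Mice bore s.c. flank tumours (5 x 10^5 cells plus Matrigel; n=9 per line, 3m/6f) and received 7.4 MBq radiotracer i.v. (57.2 MBq/nmol). Under 2% isoflurane, static 10-min PET/CT scans were taken at 4 and 24 h and reconstructed by OSEM-3D. ROIs were drawn on CT. SUV = activity concentration x body weight/injected dose. Tumour-to-muscle SUV ratios were derived.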

In data set [5] the test system is B16F10 melanoma cells (VLA-4+). The following applies: previously reported; cited from earlier work.
Data set [6] can be described thus: Biodistribution in BPR tumor-bearing mice. The format is in vivo, C57BL/6 mice. The following applies: both, C57BL/6, mouse, iv, 7.4 MBq, total radioactivity. The essentials: as §1
Data set [7] deals with BPR cells (VLA-4−). Kind of data set: [64Cu]-LLP2A internalization assay, BPR cells. The format is cell-based, mouse. The following applies: 15 min - 4 h at 37°C. The essentials:
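Cells (1 x 10^5/well, seeded 24 h) were held in DMEM/1% BSA/1 mM Mn2+. Blocked wells first had 10 μg unlabelled PEG4 peptide for 15 min at 37°C. Each well then received 0.44 MBq radiotracer (3.43 MBq/nmol) at 37°C for 15 min, 2 h or 4 h. Surface activity was stripped with 20 mM sodium acetate pH 4.0 (10 min). Lysates were γ-counted, corrected for background, block and decay, and normalised to protein; n=3.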

Data set [8] concerns the target VLA-4 (integrin α4β1) on BPRα cells (Mus musculus, UniProt P09055+Q00651). Kind of data set: Saturation binding of [64Cu]-LLP2A to BPRα cells. The following applies: normalized to cellular protein, triplicate.

“Also recorded” adds a separate entry of the source. Starred links: 1 amine or outer side, 2 acyl side, 3 side chain; linkers in the order of their positions; H or OH if unused. Non-standard residues stand in square brackets, D forms with d. Residues, ends and D or L forms follow the SMILES beside them. Groups on a side chain read outwards from the residue. *: point of attachment. Acryloyl(3-(3-pyridyl),E) = O=C(/C=C/c1cccnc1)*; X2 = O=C(CN1CCCN2CCN(CCCN(CP(=O)(O)O)CC2)CC1)*; X1 = O=C(Cc1ccc(N[*:1])cc1)[*:2]; Aad = N[C@@H](CCCC(=O)O)C(=O)O; NH(2-Me-phenyl) = Cc1ccccc1N*; PEG4 = NCCOCCOCCOCCOCCC(=O)O; Ac6c = NC1(C(=O)O)CCCCC1; CO = O=C([*:1])[*:2]

VLA-4 (integrin α4β1) on BPRα cells, sequence (Q00651 41-1039): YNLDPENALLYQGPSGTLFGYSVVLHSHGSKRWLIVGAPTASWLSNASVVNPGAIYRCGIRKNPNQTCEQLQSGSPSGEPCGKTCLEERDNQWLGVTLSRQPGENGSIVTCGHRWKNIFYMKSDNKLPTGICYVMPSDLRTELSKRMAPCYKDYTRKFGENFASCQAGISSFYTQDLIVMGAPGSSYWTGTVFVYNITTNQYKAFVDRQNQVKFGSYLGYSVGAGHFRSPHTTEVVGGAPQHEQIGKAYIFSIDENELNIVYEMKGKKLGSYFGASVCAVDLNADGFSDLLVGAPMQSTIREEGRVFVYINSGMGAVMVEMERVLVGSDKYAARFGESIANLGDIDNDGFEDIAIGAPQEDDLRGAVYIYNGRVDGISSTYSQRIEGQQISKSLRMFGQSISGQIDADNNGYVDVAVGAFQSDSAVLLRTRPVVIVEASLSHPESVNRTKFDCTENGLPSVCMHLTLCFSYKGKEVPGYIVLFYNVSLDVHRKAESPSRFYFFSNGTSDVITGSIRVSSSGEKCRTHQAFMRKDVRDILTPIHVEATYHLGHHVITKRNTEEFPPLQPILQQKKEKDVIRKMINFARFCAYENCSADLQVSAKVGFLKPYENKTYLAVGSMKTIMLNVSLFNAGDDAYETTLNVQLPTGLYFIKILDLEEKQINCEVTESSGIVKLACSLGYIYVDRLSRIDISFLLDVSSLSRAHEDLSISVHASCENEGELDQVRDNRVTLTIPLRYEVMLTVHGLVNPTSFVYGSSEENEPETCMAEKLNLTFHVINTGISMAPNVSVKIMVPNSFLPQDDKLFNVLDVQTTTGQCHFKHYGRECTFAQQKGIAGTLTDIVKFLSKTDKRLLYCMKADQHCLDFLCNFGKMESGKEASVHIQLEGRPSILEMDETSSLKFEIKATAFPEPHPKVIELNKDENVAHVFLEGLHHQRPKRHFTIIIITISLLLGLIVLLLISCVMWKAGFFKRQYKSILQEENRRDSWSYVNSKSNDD
VLA-4 (integrin α4β1) on BPRα cells, sequence (P09055 21-798): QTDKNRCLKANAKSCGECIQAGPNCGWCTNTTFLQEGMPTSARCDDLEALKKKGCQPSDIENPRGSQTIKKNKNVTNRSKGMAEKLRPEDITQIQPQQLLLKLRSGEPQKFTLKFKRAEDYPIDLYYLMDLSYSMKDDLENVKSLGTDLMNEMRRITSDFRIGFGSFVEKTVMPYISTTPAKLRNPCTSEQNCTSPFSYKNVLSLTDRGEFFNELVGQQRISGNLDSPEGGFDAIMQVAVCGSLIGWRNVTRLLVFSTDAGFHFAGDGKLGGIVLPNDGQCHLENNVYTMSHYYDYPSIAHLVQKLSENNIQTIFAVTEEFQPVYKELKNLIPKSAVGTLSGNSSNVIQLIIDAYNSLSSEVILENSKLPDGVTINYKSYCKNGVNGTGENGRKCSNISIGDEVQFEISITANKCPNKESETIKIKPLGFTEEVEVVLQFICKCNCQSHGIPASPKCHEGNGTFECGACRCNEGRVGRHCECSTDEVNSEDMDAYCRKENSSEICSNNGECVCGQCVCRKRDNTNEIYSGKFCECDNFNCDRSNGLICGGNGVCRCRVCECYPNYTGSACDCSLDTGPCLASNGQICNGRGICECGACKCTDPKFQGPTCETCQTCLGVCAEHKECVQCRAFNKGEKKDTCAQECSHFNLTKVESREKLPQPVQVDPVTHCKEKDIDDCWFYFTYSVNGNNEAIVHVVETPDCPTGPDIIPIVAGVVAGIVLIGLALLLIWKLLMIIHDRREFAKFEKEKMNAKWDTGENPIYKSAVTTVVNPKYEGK

What is called tissue uptake is the percentage of the injected dose found per gram of tissue. In the case of `Cc1ccccc1NC(=O)Nc1ccc(CC(=O)N[C@@H](CCCCNC(=O)/C=C/c2cccnc2)C(=O)N[C@@H](CCCC(=O)O)C(=O)NC2(C(=O)N[C@@H](CCCCNC(=O)CCOCCOCCOCCOCCNC(=O)CN3CCCN4CCN(CCCN(CP(=O)(O)O)CC4)CC3)C(N)=O)CCCCC2)cc1` [[^64Cu]-LLP2A, [^64Cu]-CB-TE1A1P-PEG4-LLP2A, metal not drawn] ({NH(2-Me-phenyl)-CO}-[X1]K(Acryloyl(3-(3-pyridyl),E))[Aad][Ac6c]K([PEG4-X2])-NH2; N-terminus and C-terminus assumed), the “binding to BPR cells (saturation binding)” value in data set [1] (1-100 nM tracer, on ice 2 h, blocked with LLP2A-PEG4) is recorded as “indeterminate binding; also recorded: no saturation occurs”. Further, the Bmax result in data set [1] (model fit poor, R^2=0.0002) was “not interpretable”; in data set [5], 300 ± 4.5 fmol/mg; in data set [8] it was 145 ± 8.8 fmol/mg. In addition, the tissue uptake at 24 h turned out to be 1.6 ± 0.5 %ID/g in data set [2] (bone marrow); 6 ± 1.9 %ID/g in data set [2] (spleen); 4.2 ± 4 %ID/g in data set [2] (thymus); 2.8 ± 0.2 %ID/g in data set [2] (tumor); 8.1 ± 4.4 %ID/g in data set [6] (spleen); 3.5 ± 0.9 %ID/g in data set [6] (thymus). For the same compound, the tissue uptake at 24 h in data set [6] (tumor) was found to be 1.7 ± 0.2 %ID/g. Moreover, in data set [3] (human serum), the “stability in human serum” value is listed as “stability in human serum”. The “binding of the conjugate to plasma proteins” value in data set [3] was “negligible”. For the same compound, the “tumor uptake in BPRα relative to BPR (PET/CT)” value in data set [4] (4h post-injection, 7.4 MBq i.v., n=9 each, p=0.0021) is “significant increase”. In addition, the “tumor-to-muscle ratio of BPRα vs. BPR (PET/CT SUV)” value in data set [4] (4h post-injection, n=9, p=0.0005) is recorded as “significantly greater”. Also, the “BPRα tumor uptake (PET/CT)” value in data set [4] (24h post-injection, n=9) was “remained detectable”. In data set [7], the internalization entry is “undetectable”.
